Laboratory results from ChEMBL document CHEMBL4339209, “Chemical modifications of imidazole-containing alkoxyamines increase C-ON bond homolysis rate: Effects on their cytotoxic properties in glioblastoma cells” (Bioorg Med Chem, 2019).

How the values were obtained:
[1] = Drug homolysis in H2O/MeOH buffered with HEPES/NaCl at pH 7.4 assessed as rate constant by measuring nitroxide level in presence of alkyl radical scavenger TEMPOR by 31P[1H]-NMR analysis
[2] = Drug homolysis in H2O/MeOH buffered with HCl/KCl at pH 2.2 assessed as activation energy in presence of alkyl radical scavenger TEMPOR by 31P[1H]-NMR analysis
[3] = Drug homolysis in H2O/MeOH buffered with Na2CO3/NaHCO3 at pH 10.3 assessed as activation energy in presence of alkyl radical scavenger TEMPOR by 31P[1H]-NMR analysis
U-87 MG = assay: Cytotoxicity against human U87MG cells assessed as reduction in cell survival measured after 72 hrs by MTT assay; assay type: functional, cell-based; details: for Activity: U-87MG ATCC
Procedure, shortened: (§1)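 MTT viability on 2D cultures, U87-MG in DMEM and U251-MG in EMEM with […], both with 10% FBS and Pen Strep. 5000 cells seeded, then 72 h exposure to 500, 250, 100, 50, 25, 10 and 5 μM (DMSO at most […]). MTT 0.5 mg/mL for 1 h, formazan in DMSO read at 550 nm. Survival as % of control. IC50 determined graphically. At least triplicate.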

[4] = Drug homolysis in H2O/MeOH buffered with HCl/KCl at pH 2.2 assessed as rate constant by measuring nitroxide level in presence of alkyl radical scavenger TEMPOR by 31P[1H]-NMR analysis
[5] = Drug homolysis in H2O/MeOH buffered with HEPES/NaCl at pH 7.4 assessed as activation energy in presence of alkyl radical scavenger TEMPOR by 31P[1H]-NMR analysis
[6] = Drug homolysis in H2O/MeOH buffered with Na2CO3/NaHCO3 at pH 10.3 assessed as rate constant by measuring nitroxide level in presence of alkyl radical scavenger TEMPOR by 31P[1H]-NMR analysis
U-251 = assay: Cytotoxicity against human U251MG cells assessed as reduction in cell survival measured after 72 hrs by MTT assay; assay type: functional, cell-based; procedure, shortened: as §1
[7] = Stability in H2O/MeOH buffered with HEPES/NaCl at pH 7.4 assessed as temperature; assay type: physicochemical; details: buffer
[8] = n-octanol/phosphate buffered saline partition coefficient, log D of the compound at pH 7.4 by shake-flask method; assay type: physicochemical
Procedure, shortened: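 Shake-flask partition between pre-saturated n-octanol and PBS at pH 7.4. The aqueous phase was quantified by RP-HPLC on a 4.6 × 50 mm column, eluting with CH3CN/H2O (each with 0.1% TFA) from 10:90 to 100:0 over 10 min.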

[9] = Half life in H2O/MeOH buffered with HEPES/NaCl at pH 7.4 in presence of alkyl radical scavenger TEMPOR by 31P[1H]-NMR analysis; assay type: physicochemical; details: for t1/2: buffer; for half-life: H2O/MeOH buffered with HEPES/NaCl
[10] = Dissociation constant, pKa of the compound in 1:1 v/v D2O/CD3OD by 1H-NMR spectrometric method; assay type: physicochemical
Procedure, shortened: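 Samples in D2O/CD3OD (1:1 v/v) were adjusted with DCl/NaOD to a series of pH* values, read on a meter calibrated with non-deuterated standards, and 1H-NMR was recorded at 400 MHz. Imidazole proton chemical shifts were plotted against pH* and fitted sigmoidally. The pKa* was converted by pH = 0.929 pH* + 0.42.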

[11] = Half life in H2O/MeOH buffered with Na2CO3/NaHCO3 at pH 10.3 in presence of alkyl radical scavenger TEMPOR by 31P[1H]-NMR analysis; assay type: physicochemical; details: buffer, pH 10.3
[12] = Half life in H2O/MeOH buffered with HCl/KCl at pH 2.2 in presence of alkyl radical scavenger TEMPOR by 31P[1H]-NMR analysis; assay type: physicochemical; details: buffer

Compound	Kdiss [1]	Ea [2] [kcal/mol]	Ea [3] [kcal/mol]	Activity (U-87 MG)	Kdiss [4]	Ea [5] [kcal/mol]	Kdiss [6]	Activity (U-251)	logD ([8]; octanol/water)	also measured
CCOP(=O)(OCC)C(N(OC(C)c1c[nH]cn1)C(C)(C)C)C(C)(C)C (stereo in doubt; form 2)	1.95 ×10⁻⁴ /s	29	29.5	Dose-dependent effect	2.8 ×10⁻⁴ /s	29.2	4.07 ×10⁻⁵ /s	Dose-dependent effect		
CCOP(=O)(OCC)C(N(OC(C)n1cc[n+](C)c1)C(C)(C)C)C(C)(C)C (stereo in doubt; form 1)									-0.1	IC50 (U-87 MG): 25 to 380 µM; T [7]: 100 °C; t1/2 [9]: 5 yr
Cn1nnc2c(C(N)=O)ncn2c1=O [TEMOZOLOMIDE]										IC50 (U-251; U-251, 72 h): 455 µM
CCOP(=O)(OCC)C(N(OC(C)c1n(C)cc[n+]1C)C(C)(C)C)C(C)(C)C (stereo in doubt; form 2) [listing 1 of 2 here]	1.1 ×10⁻³ /s			Dose-dependent effect		26.4		Dose-dependent effect		
CCOP(=O)(OCC)C(N(OC(C)c1nccn1C)C(C)(C)C)C(C)(C)C (stereo in doubt; form 1)	4.76 ×10⁻⁴ /s	26.2	28.7	Dose-dependent effect	1.51 ×10⁻³ /s	27.8	4.31 ×10⁻⁴ /s	Dose-dependent effect		
CCOP(=O)(OCC)C(N(OC(C)n1cc[n+](C)c1)C(C)(C)C)C(C)(C)C (stereo in doubt; form 2)									0.3	
CCOP(=O)(OCC)C(N(OC(C)c1cn(C)cn1)C(C)(C)C)C(C)(C)C (stereo in doubt; form 2) [listing 1 of 2 here]	1.24 ×10⁻⁴ /s	28.8	30.3	Dose-dependent effect	3.55 ×10⁻⁴ /s	29.5	4.57 ×10⁻⁵ /s	Dose-dependent effect		
CCOP(=O)(OCC)C(N(OC(C)c1cc[n+](C)cc1)C(C)(C)C)C(C)(C)C (centres undefined)										IC50 (U-87 MG): 250 µM; half-life [9]: 0.75 h
CCOP(=O)(OCC)C(N(OC(C)c1ncc[nH]1)C(C)(C)C)C(C)(C)C (stereo in doubt; form 1) [listing 1 of 2 here]	2 ×10⁻⁴ /s	26.7	29.2	Dose-dependent effect	7.47 ×10⁻⁴ /s	28.4	1.97 ×10⁻⁴ /s	Dose-dependent effect		
CCOP(=O)(OCC)C(N(OC(C)c1cn(C)c[n+]1C)C(C)(C)C)C(C)(C)C (stereo in doubt; form 2) [listing 1 of 2 here]	1.61 ×10⁻³ /s			Dose-dependent effect		27.7		Dose-dependent effect		
CCOP(=O)(OCC)C(N(OC(C)c1n(C)cc[n+]1C)C(C)(C)C)C(C)(C)C (stereo in doubt; form 2) [listing 2 of 2 here]									0.5	T [7]: 60 °C; t1/2 [9]: 3.4 h
CCOP(=O)(OCC)C(N(OC(C)c1cn(C)c[n+]1C)C(C)(C)C)C(C)(C)C (stereo in doubt; form 2) [listing 2 of 2 here]									0.4	T [7]: 80 °C; t1/2 [9]: 29 h
CCOP(=O)(OCC)C(N(OC(C)n1ccnc1)C(C)(C)C)C(C)(C)C (stereo in doubt; form 2)										pKa [10]: 5.81
CCOP(=O)(OCC)C(N(OC(C)c1c[nH]cn1)C(C)(C)C)C(C)(C)C (stereo in doubt; form 1)	2.08 ×10⁻⁴ /s	28.5	29.4	Dose-dependent effect	5.23 ×10⁻⁴ /s	29.2	1.53 ×10⁻⁴ /s	Dose-dependent effect		
CCOP(=O)(OCC)C(N(OC(C)c1cn(C)c[n+]1C)C(C)(C)C)C(C)(C)C (stereo in doubt; form 1) [listing 1 of 2 here]										IC50 (U-87 MG): 25 to 380 µM; T [7]: 70 °C; logD ([8]; n-octanol/phosphate buffered saline, read-out: logD): 0.8; half-life [9]: 25 h
CCOP(=O)(OCC)C(N(OC(C)c1n(C)cc[n+]1C)C(C)(C)C)C(C)(C)C (stereo in doubt; form 1) [listing 1 of 2 here]	1.27 ×10⁻³ /s			Dose-dependent effect		27.1		Dose-dependent effect		
CCOP(=O)(OCC)C(N(OC(C)c1ncc[nH]1)C(C)(C)C)C(C)(C)C (stereo in doubt; form 1) [listing 2 of 2 here]									4.1	t1/2 [11]: 312 h; pKa [10]: 6.04; t1/2 [12]: 5 h; t1/2 [9]: 81 h
CCOP(=O)(OCC)C(N(OC(C)c1cn(C)cn1)C(C)(C)C)C(C)(C)C (stereo in doubt; form 2) [listing 2 of 2 here]									3.8	t1/2 [11]: 1680 h; pKa [10]: 6.56; t1/2 [12]: 170 h; t1/2 [9]: 528 h
CCOP(=O)(OCC)C(N(OC(C)c1ncc[nH]1)C(C)(C)C)C(C)(C)C (stereo in doubt; form 2)	2.61 ×10⁻⁴ /s	26.6	29.1	Dose-dependent effect	9.16 ×10⁻⁴ /s	28.2	2.47 ×10⁻⁴ /s	Dose-dependent effect		
CCOP(=O)(OCC)C(N(OC(C)c1n(C)cc[n+]1C)C(C)(C)C)C(C)(C)C (stereo in doubt; form 1) [listing 2 of 2 here]									-0.2	IC50 (U-87 MG): 25 to 380 µM; T [7]: 70 °C; t1/2 [9]: 10 h
CCOP(=O)(OCC)C(N(OC(C)c1ccncc1)C(C)(C)C)C(C)(C)C (centres undefined)										pKa ([10]; 1:1 v/v D2O/CD3OD, read-out: pKa): 4.7
CCOP(=O)(OCC)C(N(OC(C)c1cn(C)cn1)C(C)(C)C)C(C)(C)C (stereo in doubt; form 1)	8.58 ×10⁻⁵ /s	28.3	30.2	Dose-dependent effect	7.84 ×10⁻⁴ /s	29.8	4.89 ×10⁻⁵ /s	Dose-dependent effect		
CCOP(=O)(OCC)C(N(OC(C)c1nccn1C)C(C)(C)C)C(C)(C)C (stereo in doubt; form 2) [listing 1 of 2 here]	1.28 ×10⁻³ /s	26.1	27.9	Dose-dependent effect	1.8 ×10⁻³ /s	27.1	1.23 ×10⁻³ /s	Dose-dependent effect		
CCOP(=O)(OCC)C(N(OC(C)c1nccn1C)C(C)(C)C)C(C)(C)C (stereo in doubt; form 2) [listing 2 of 2 here]									3.7	t1/2 [11]: 39 h; pKa [10]: 6.5; t1/2 [12]: 1.98 h; t1/2 [9]: 10 h
CCOP(=O)(OCC)C(N(OC(C)c1cn(C)c[n+]1C)C(C)(C)C)C(C)(C)C (stereo in doubt; form 1) [listing 2 of 2 here]	5.73 ×10⁻⁴ /s			Dose-dependent effect		27.7		Dose-dependent effect		
